PostGolgi ctrl: inhibits growth of the yeast control strain. efflux-deficient yeast background strain, growth absorbance A615, 16 h. inhibition, % at 10 µM. 98,000 tested, 5% active. AID 738
Ecoli tolC: growth inhibitors of E. coli BW25113 tolC mutant. 65,000 tested, 2.2% active. growth inhibition, % at 10 µM (by protocol). AID 573. OD615;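 active = growth inhibition at or above a cutoff equal to the mean over every tested compound plus 3 SD, cut at about 60% in these data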;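 also: growth measured after 20 h incubation at 37 °C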
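Material: E. coli BW25113 ΔtolC::kan, tolC deletion mutant strain. Measure: percent growth inhibition. Schedule: 37 °C, 20 h exposure. Doses: single-point testing at 10 µM. Signal: A615 absorbance measurement. Buffer or medium: kanamycin-containing LB broth (50 µg/mL).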
PostGolgi yeast: growth inhibition of a yeast mutant, post-Golgi transport screen | inhibition, % at 10 µM | 98,000 tested, 0.9% active | post-Golgi transport phenotypic cell assay | AID 739;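 also: yeast cells grown in 1536-well plates; yeast grown about 18 h at 30C before absorbance read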
EphB4 antag: antagonists of human EphB4-ephrin-B2 interaction. EphB4 LBD / TNYL-RAW-Alexa532 peptide, fluorescence polarization. 97,000 tested, 0.15% active. P54760. inhibition, % at 7 µM;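 active = inhibition above the screen-wide mean inhibition plus 3 SD, cut at about 15% in these data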;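 also: 0% = DMSO wells and 100% = excess unlabeled TNYL-RAW peptide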
Target sequence (P54760 whole entry, looked up, the tested form may be a part): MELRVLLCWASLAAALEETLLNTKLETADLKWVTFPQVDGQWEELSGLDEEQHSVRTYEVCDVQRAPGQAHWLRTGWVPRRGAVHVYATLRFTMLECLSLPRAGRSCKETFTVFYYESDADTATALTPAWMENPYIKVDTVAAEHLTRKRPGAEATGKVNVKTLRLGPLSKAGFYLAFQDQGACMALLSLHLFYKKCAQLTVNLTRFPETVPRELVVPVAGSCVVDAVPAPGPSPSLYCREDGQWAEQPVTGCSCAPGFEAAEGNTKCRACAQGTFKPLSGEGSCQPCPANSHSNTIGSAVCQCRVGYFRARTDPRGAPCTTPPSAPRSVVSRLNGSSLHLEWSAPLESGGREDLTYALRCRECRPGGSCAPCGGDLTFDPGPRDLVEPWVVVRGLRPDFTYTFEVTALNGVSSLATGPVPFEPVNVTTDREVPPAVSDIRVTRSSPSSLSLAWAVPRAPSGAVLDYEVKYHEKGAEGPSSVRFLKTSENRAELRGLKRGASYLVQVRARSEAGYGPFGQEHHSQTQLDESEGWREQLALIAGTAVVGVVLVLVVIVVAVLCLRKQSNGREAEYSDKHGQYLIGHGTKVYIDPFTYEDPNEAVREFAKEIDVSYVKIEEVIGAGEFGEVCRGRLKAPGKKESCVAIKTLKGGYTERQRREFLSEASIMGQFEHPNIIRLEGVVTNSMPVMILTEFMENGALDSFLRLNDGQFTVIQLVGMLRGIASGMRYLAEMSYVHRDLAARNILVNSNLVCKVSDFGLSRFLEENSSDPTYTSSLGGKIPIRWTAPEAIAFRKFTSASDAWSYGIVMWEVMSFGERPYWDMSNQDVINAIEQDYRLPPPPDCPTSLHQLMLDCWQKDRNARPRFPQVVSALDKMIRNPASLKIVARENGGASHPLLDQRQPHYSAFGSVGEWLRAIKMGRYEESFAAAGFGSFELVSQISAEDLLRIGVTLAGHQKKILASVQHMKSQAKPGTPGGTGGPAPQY
E coli WT exp: blocks growth of wild type E. coli BW25113 | AID 710 | 98,000 tested, 0.15% active | OD600 absorbance | growth inhibition, % at 100 µM;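 active = growth inhibition above about 50% at one test dose, limit read from the data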;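 also: growth measured after 20 h incubation at 37 °C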
The depositor's hits bear a star; . = no result shown. A selection: hits, their analogues and other compounds. The true share with any hit is near 6%. Rule as the data show it, unless noted: active = inhibition above about 30%; inactive = the rest.

SMILES | PostGolgi ctrl | Ecoli tolC | PostGolgi yeast | EphB4 antag | E coli WT exp
CSc1ncc(Cl)c(C(=O)C(C#N)c2nc3c(C)cc(C)cc3c(=O)[nH]2)n1 (centres undefined) | 22 | 96* | -2 | . | -11
CO[C@@]1(NC(=O)Cc2cccs2)C(=O)N2C(C(=O)O)=C(COC(N)=O)CS[C@@H]21 | . | 100* | . | . | .
CC(C)Oc1ccc(C(CC(=O)O)NC(=O)c2cccs2)cc1 (centres undefined) | 3 | . | -10 | -1 | -11
O=C(CCNS(=O)(=O)c1cccs1)N1CCc2ccccc2C1 | 2 | -2 | 4 | 7 | -3
Cn1cc([N+](=O)[O-])c(C(=O)Nc2nc(-c3ccc(Cl)cc3)cs2)n1 | 40* | . | 1 | -9 | -5
O=C(CSc1n[nH]c(-c2ccc(Cl)cc2Cl)n1)Nc1ccccn1 | 33* | . | -3 | -4 | -5
Cc1cccc(-c2cc3nc4c(c(N5CCC6(CC5)OCCO6)n3n2)CCCC4)c1 | . | 51 | . | 0 | .
COc1ccc(S(=O)(=O)N(n2c(C)nnc2-n2nc(C)cc2C)S(=O)(=O)c2ccc(OC)cc2)cc1 | . | . | . | -7 | .
CCCNC(=O)Cn1c(=O)oc2ccccc21 | 14 | . | 39* | -5 | 6
COc1ccccc1-c1nnc(SCC(=O)Nc2ccc(S(N)(=O)=O)cc2)n1C | 13 | . | 4 | -2 | 6
c1ccc(-c2nc(NCc3ccco3)c3oc4ccccc4c3n2)cc1 | 34* | . | 9 | -1 | -15
CC(Nc1ccc(Cl)cc1)c1cc(Cl)ccc1O (centres undefined) | . | . | . | -6 | .
Clc1ncc(CN2CCN(Cc3ccccc3)CC2)s1 | 7 | . | 3 | 4 | 12
COC(=O)C1=C(C)N(c2ccc(C)cc2)/C(=C/c2cccs2)C1=O | 33* | . | 22 | 10 | -5
COc1ccccc1NS(=O)(=O)c1cc(Cl)ccc1OC | 10 | -3 | 8 | . | -3
O=C(NCCCN1CCCC1=O)c1cccc(C(F)(F)F)c1 | 35* | -3 | -5 | 2 | 0
COc1cc2c(C(=O)N3CCN(c4ccccc4)CC3)c(C)oc2cc1Br | 35* | 10 | 0 | -1 | -13
Cc1ccc(C(=O)Nc2ncnc3sc4c(c23)CCCCC4)cc1 | 6 | . | 5 | -2 | -2
O=S(=O)(NCCOCC(F)(F)C(F)F)c1ccc2oc3ccccc3c2c1 | 41* | 27 | 4 | -2 | 4
N#C/C(=C/c1ccc2c(c1)OCO2)C(=O)NCCc1c[nH]c2ccccc12 | 36* | . | 8 | -2 | 1
CC(C)CCNC(=O)C1C2C=CC3(CN(Cc4ccccc4Cl)C(=O)C13)O2 (centres undefined) | 6 | 2 | 3 | 3 | 0
Cc1ccc(CN(c2ccc(C(=O)Nc3cccnc3)cc2)S(C)(=O)=O)cc1 | 7 | . | -7 | 1 | -10
CN(Cc1ccccc1)Cc1nc2c(c(=O)n(C)c(=O)n2C)n1Cc1ccc(F)cc1 | 27 | 40 | -11 | 1 | 2
COc1cccc(-n2nnnc2SCC(=O)Nc2nc3c(s2)CCCC3)c1 | . | . | . | -5 | .
COC(=O)c1sc(S(=O)(=O)N2CCC(C(=O)O)CC2)c(C(=O)OC)c1C | -7 | . | 18 | 5 | 2
SMILES | PostGolgi ctrl | Ecoli tolC | PostGolgi yeast | EphB4 antag | E coli WT exp
O=c1cc(C(Cl)(Cl)Cl)oc2c1ccc1ccccc12 | 53* | . | 17 | 2 | 3
O=C(CN1CCOCCOCCN(CC(=O)Nc2ccccc2)CCOCC1)Nc1ccccc1 | 2 | -31 | 30* | 6 | 0
COc1ccc(OCCSc2ncccn2)cc1 | 33* | -18 | -4 | 0 | 3
COc1ccc(OCc2ccc(C(=O)NN)cc2)cc1 | 6 | . | -10 | -1 | -11
c1ccc2c(c1)CCN(c1nc3ccccc3n3cnnc13)C2 | 43* | 14 | -5 | -8 | -4
COc1ccc(C2CC(=O)C(C=NCCCN3CCOCC3)=C(O)C2)cc1 (centres undefined) | 39* | -3 | -4 | -6 | 1
COc1ccccc1Cn1c(-c2ccccc2OC)nc2ccccc21 | 48* | . | 6 | -6 | -6
Cc1ccc(Cl)cc1N1CCN(C(=O)c2cn(C)c(=O)c3c2c2ccccc2n3C)CC1 | 57* | 52 | 4 | 1 | -6
CCNC(=O)n1nccc1C(C)Oc1cccc(C(F)(F)F)c1 (centres undefined) | 35* | . | -5 | -1 | 8
Cc1nc(N2CCN(c3ccccc3)CC2)nc2c1C(=O)CC(c1ccccc1)C2 (centres undefined) | -7 | 6 | 27 | 4 | -14
COc1ccccc1CN(Cc1nc2ccccc2c(=O)[nH]1)C(=O)Nc1ccc(C)cc1 | 31* | . | 4 | -3 | 2
Cc1nn2c(-c3ccc(Cl)cc3Cl)nnc2s1 | 34* | -1 | -21 | 1 | 0
Cc1ccccc1NC(=S)NC(NC(=O)c1ccccc1C)C(Cl)(Cl)Cl (centres undefined) | 4 | . | -1 | 6 | -8
CCn1c2ccccc2c2cc(NS(=O)(=O)c3ccccc3C)ccc21 | 23 | . | 4 | -10 | -12
O=C1OC(C(=O)O)Cc2ccccc21 (centres undefined) | . | . | . | 5 | .
Cn1c(C(C#N)C(=O)c2sc3ccccc3c2Cl)nc2ccccc21 (centres undefined) | 79* | 49 | 4 | 2 | -29
CCn1c(CCn2ccnc2C)n[nH]c1=S | 38* | -12 | -4 | -1 | -2
COc1cc(/C=C2/SC(=O)N(Cc3ccccc3Cl)C2=O)ccc1OCc1ccncc1 | 11 | . | 15 | 0 | -15
Cc1cc2c(c(Sc3ccccc3)n1)C(=O)OC2 | -1 | -19 | 0 | . | -1
CCn1c(CSc2nccn2C)nc2cc(C(=O)O)ccc21 | 3 | -6 | -1 | 15* | -1
O=[N+]([O-])c1ccc(Oc2cccc(F)c2)c2ccncc12 | 38* | . | 10 | 10 | 9
Cc1ccc(NC(=O)CN(C)S(=O)(=O)c2cccc3nsnc23)cc1Cl | 17 | 74* | -1 | -1 | -9
O=C(NCC1COc2ccccc2O1)C1CCCN(S(=O)(=O)c2cnc[nH]2)C1 (centres undefined) | . | -9 | . | . | .
Cc1cc(C)nc(NS(=O)(=O)c2ccc(NC(=O)c3ccc(S(=O)(=O)N4CCOCC4)cc3)cc2)n1 | -1 | . | -3 | 1 | -8
CCCCn1c(-c2csc3c2CCC(C)C3)n[nH]c1=S (centres undefined) | 42* | . | -3 | 11 | 17
CCCn1nc(NS(C)(=O)=O)c2cc3cccc(C)c3nc21 | 36* | 14 | 0 | -2 | 1
CN1CCN(CCCNC(=O)Cn2nc(-c3ccccc3)ccc2=O)CC1 | -1 | -16 | 41* | . | 1

Assay outcomes (PubChem)
